In paper PMC6522656 (Heliyon, 2019):

Key:
HEK293/pcDNA3.1 = experiment: MTT cytotoxicity assay, HEK293/pcDNA3.1; format: cell-based, human; settings: for IC50: Homo sapiens, HEK293, 72 h, read-out: IC50 HEK293/pcDNA.3.1 Normal; for significant cytotoxicity in human embryonic kidney cells: at a concentration of less than 50 μM
Outline: (§1)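 Cells grown as monolayers in DMEM with 4.5 g glucose, 10% FBS and 1% penicillin/streptomycin. Seeded cells exposed for 72 h to several concentrations of test compound (0.1–100 μM), then given MTT for 4 h. Formazan dissolved in DMSO; absorbance read at 570 nm. IC50 taken as the mean of three independent experiments in triplicate; 100 μM cut-off.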

[1] = system: mouse fibroblast (NIH/3T3); experiment: MTT cytotoxicity assay, NIH/3T3; format: cell-based; settings: NIH3T3, 72 h, read-out: IC50 3T3 Normal
Outline: as §1

HT-29 cancer cells = experiment: MTT cytotoxicity assay, HT-29; format: cell-based; settings: Homo sapiens, HT-29, 72 h, read-out: IC50 HT-29 Colon
Outline: as §1

HCT-116 = experiment: MTT cytotoxicity assay, HCT-116; format: cell-based; settings: Homo sapiens, HCT-116, 72 h, read-out: IC50 HCT-116 Colon
Outline: as §1

DU-145 cells = experiment: MTT cytotoxicity assay, DU-145; format: cell-based; settings: Homo sapiens, DU-145, 72 h, read-out: IC50 DU-145 Prostate
Outline: as §1

A2780 cells [2] = experiment: Annexin V based apoptosis assay; format: cell-based; settings: 24 h; for Q1 (flow cytometry quadrant): control Q1 94.1%; for Q2 (flow cytometry quadrant, apoptosis): control Q2 5.87 %
A2780 cells [3] = experiment: Colony formation assay; format: cell-based; settings: 10 or 20 μM, incubated 24 hrs, colonies over 2 weeks
Outline: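 A2780 cells exposed to vehicle (0 μM) or test compound (10 or 20 μM) for 24 h, then reseeded at very low density in six-well plates and grown 2 weeks. Colonies fixed, stained and counted under a microscope; colony formation rate calculated. Repeated independently in triplicate.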

A2780 cells [4] = experiment: Nuclear condensation-based apoptosis assay; format: cell-based; settings: 5, 10, or 20 μM at 24 and 48 h

Row | Structure (SMILES) | IC50 (HEK293/pcDNA3.1) [µM] | IC50 [1] [µM] | IC50 (HT-29 cancer cells) [µM] | IC50 (HCT-116) [µM] | IC50 (DU-145 cells) [µM] | significant cytotoxicity in human embryonic kidney cells (HEK293/pcDNA3.1) | Q1 (flow cytometry quadrant) (A2780 cells [2]; 10 μM) [%] | Q2 (flow cytometry quadrant, apoptosis) (A2780 cells [2]; 10 μM) [%] | Q1 (flow cytometry quadrant) (A2780 cells [2]; 20 μM) [%] | Q2 (flow cytometry quadrant, apoptosis) (A2780 cells [2]; 20 μM) [%] | colony formation of A2780 cells (A2780 cells [3]) | nuclear morphology of A2780 cells (DAPI staining) (A2780 cells [4])
1 | O=C1Nc2ccccc2C1=Cc1cc2ccccc2nc1Cl [LM01, 3-((2-chloroquinolin-3-yl)methylene)indolin-2-one] | 64.5 | > 100 | > 100 | > 100 | 77.5 |  |  |  |  |  |  | 
2 | Cc1ccc2nc(Cl)c(C=C3C(=O)Nc4ccccc43)cc2c1 [LM02, 3-((2-chloro-6-methylquinolin-3-yl)methylene)indolin-2-one] | 73.4 | > 100 | > 100 | 52.1 | > 100 |  |  |  |  |  |  | 
3 | Cc1cc2cc(C=C3C(=O)Nc4ccccc43)c(Cl)nc2cc1C [LM03, 3-((2-chloro-6,7-dimethylquinolin-3-yl)methylene)indolin-2-one] | 97.4 | > 100 | > 100 | > 100 | > 100 |  |  |  |  |  |  | 
4 | COc1ccc2nc(Cl)c(C=C3C(=O)Nc4ccccc43)cc2c1 [LM04, 3-((2-chloro-6-methoxyquinolin-3-yl)methylene)indolin-2-one] | 39.9 | > 100 | > 100 | 60.9 | 47.2 | produced significant cytotoxicity |  |  |  |  |  | 
5 | COc1ccc2cc(C=C3C(=O)Nc4ccccc43)c(Cl)nc2c1 [LM05, 3-((2-chloro-7-methoxyquinolin-3-yl)methylene)indolin-2-one] | > 100 | > 100 | > 100 | 56.2 | > 100 |  |  |  |  |  |  | 
6 | COc1cc2cc(C=C3C(=O)Nc4ccccc43)c(Cl)nc2cc1OC [LM06, 3-((2-chloro-6,7-dimethoxyquinolin-3-yl)methylene)indolin-2-one] | > 100 | > 100 | > 100 | 75 | > 100 |  |  |  |  |  |  | 
7 | COc1cccc2cc(C=C3C(=O)Nc4ccccc43)c(Cl)nc12 [LM07, 3-((2-chloro-8-methoxyquinolin-3-yl)methylene)indolin-2-one] | 80.8 | > 100 | > 100 | > 100 | 11 |  |  |  |  |  |  | 
8 | O=C1Nc2ccccc2C1=Cc1cc2cc(Cl)ccc2nc1Cl [LM08, 3-((2,6-dichloroquinolin-3-yl)methylene)indolin-2-one] | 64.3 | > 100 | > 100 | 77.8 | 91.2 |  | 64.8 | 34.6 | 61.5 | 36.9 | significantly inhibited | nuclear condensation
9 | O=C1Nc2ccccc2C1=Cc1cc2ccc(Cl)cc2nc1Cl [LM09, 3-((2,7-dichloroquinolin-3-yl)methylene)indolin-2-one] | 63.2 | > 100 | > 100 | 75.2 | 54.9 |  |  |  |  |  |  | 
10 | O=C1Nc2ccccc2C1=Cc1cc2cc(Br)ccc2nc1Cl [LM10, 3-((6-bromo-2-chloroquinolin-3-yl)methylene)indolin-2-one] | 50.5 | > 100 | > 100 | 41.3 | > 100 | produced significant cytotoxicity |  |  |  |  |  | 
11 | O=C1Nc2ccccc2C1=Cc1cc2ccc3ccccc3c2nc1Cl [LM11, 3-((2-chlorobenzo[h]quinolin-3-yl)methylene)indolin-2-one] | 75.3 | > 100 | > 100 | > 100 | 95.7 |  |  |  |  |  |  | 
